Data: ChEMBL document CHEMBL1136807, “CC-1065 analogues bearing different DNA-binding subunits: synthesis, antitumor activity, and preliminary toxicity study” (J Med Chem, 2003)

Legend:
[1] = system: Mus musculus; assay: Increase in life span of mice bearing L1210 leukemia after administration of 67 […] compound; assay type: functional
Procedure, shortened: (§1)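 In vivo antitumor test in mice bearing L1210 leukemia, read out as increase in life span (ILS). Body weight was monitored. The optimal dose was defined as the dose giving the best antitumor efficacy with body weight loss ≤15%.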

[2] = system: Mus musculus; assay: Increase in life span of mice bearing L1210 leukemia after administration of 45 […] compound; assay type: functional; procedure, shortened: as §1
[3] = system: Mus musculus; assay: Increase in life span of mice bearing L1210 leukemia after administration of 100 […] compound; assay type: functional; procedure, shortened: as §1
[4] = system: Mus musculus; assay: Number of mice bearing L1210 leukemia that survived after 30 days, after administration of 100 […] compound; assay type: functional; procedure, shortened: as §1
[5] = system: Mus musculus; assay: Weight change in mice bearing L1210 leukemia after administration of 100 […] compound; assay type: functional
[6] = system: Mus musculus; assay: Weight change in mice bearing L1210 leukemia after administration of 45 […] compound; assay type: functional
[7] = system: L1210; assay: Compound was tested in vitro against L1210 leukemia cells; assay type: functional, cell-based; conditions: Mus musculus
Procedure, shortened: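 L1210 murine leukemia cells exposed to drug for 48 h; IC50 reported in nM.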

[8] = system: Mus musculus; assay: Number of mice surviving on day 180 treated with 100 […] compound; 8/8; assay type: functional, organism-based
[9] = system: Mus musculus; assay: Number of mice bearing L1210 leukemia that survived after 30 days, after administration of 67 […] compound; assay type: functional; procedure, shortened: as §1
[10] = system: Mus musculus; assay: Weight change in mice bearing L1210 leukemia after administration of 67 […] compound; assay type: functional
[11] = system: Mus musculus; assay: Days until first mouse died treated with 100 […] compound; no death; assay type: functional, organism-based
[12] = system: Mus musculus; assay: Number of mice bearing L1210 leukemia that survived after 30 days, after administration of 45 µg/kg compound
[13] = system: Mus musculus; assay: Number of mice bearing L1210 leukemia that survived after 30 days, after administration of 25 […] compound; assay type: functional; procedure, shortened: as §1
[14] = system: Mus musculus; assay: Increase in life span of mice bearing L1210 leukemia after administration of 25 […] compound; assay type: functional; procedure, shortened: as §1
[15] = system: Mus musculus; assay: Number of mice bearing L1210 leukemia that survived after 30 days, after administration of 70 […] compound; assay type: functional; procedure, shortened: as §1
[16] = system: Mus musculus; assay: Number of mice surviving on day 180 treated with 100 […] compound; 2/8; assay type: functional, organism-based
Procedure, shortened: (§2)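 Delayed-toxicity study in non-tumor-bearing BDF1 mice: single ip dose given on day 0, then animals observed for up to 180 days. Recorded the day the first mouse died and the number of mice alive on day 180, with 6–8 mice per group.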

[17] = system: Mus musculus; assay: Number of mice bearing L1210 leukemia that survived after 30 days, after administration of 42 µg/kg compound
[18] = system: Mus musculus; assay: Weight change in mice bearing L1210 leukemia after administration of 70 […] compound; assay type: functional
[19] = system: Mus musculus; assay: Days until first mouse died treated with 100 […] compound; assay type: functional; procedure, shortened: as §2
[20] = system: Mus musculus; assay: Weight change in mice bearing L1210 leukemia after administration of 25 […] compound; assay type: functional
[21] = system: Mus musculus; assay: Increase in life span of mice bearing L1210 leukemia after administration of 42 […] compound; assay type: functional; procedure, shortened: as §1
[22] = system: Mus musculus; assay: Increase in life span of mice bearing L1210 leukemia after administration of 70 mg/kg compound; assay type: functional; procedure, shortened: as §1
[23] = system: Mus musculus; assay: Weight change in mice bearing L1210 leukemia after administration of 42 […] compound; assay type: functional
[24] = system: Mus musculus; assay: Increase in life span of mice bearing L1210 leukemia after administration of 70 […] compound; toxic; assay type: functional, organism-based; parameters: dose 70 […]
[25] = system: Mus musculus; assay: Number of mice surviving on day 180 treated with 100 […] compound; 4/8; assay type: functional, organism-based
[26] = system: Mus musculus; assay: Increase in life span of mice bearing L1210 leukemia after administration of 250 […] compound; assay type: functional; procedure, shortened: as §1
[27] = system: Mus musculus; assay: Days until first mouse died treated with 1000 […] compound; assay type: functional; procedure, shortened: as §2
[28] = system: Mus musculus; assay: Number of mice bearing L1210 leukemia that survived after 30 days, after administration of 250 […] compound; assay type: functional; procedure, shortened: as §1
[29] = system: Mus musculus; assay: Weight change in mice bearing L1210 leukemia after administration of 250 […] compound; assay type: functional
[30] = system: Mus musculus; assay: Number of mice bearing L1210 leukemia that survived after 30 days, after administration of 500 µg/kg compound
[31] = system: Mus musculus; assay: Number of mice bearing L1210 leukemia that survived after 30 days, after administration of 1000 […] compound; assay type: functional; procedure, shortened: as §1
[32] = system: Mus musculus; assay: Weight change in mice bearing L1210 leukemia after administration of 500 […] compound; assay type: functional
[33] = system: Mus musculus; assay: Number of mice surviving on day 180 treated with 2000 […] compound; 0/6; assay type: functional, organism-based
[34] = system: Mus musculus; assay: Weight change in mice bearing L1210 leukemia after administration of 1000 […] compound; assay type: functional
[35] = system: Mus musculus; assay: Increase in life span of mice bearing L1210 leukemia after administration of 500 […] compound; assay type: functional; procedure, shortened: as §1
[36] = system: Mus musculus; assay: Days until first mouse died treated with 2000 […] compound; assay type: functional; procedure, shortened: as §2
[37] = system: Mus musculus; assay: Increase in life span of mice bearing L1210 leukemia after administration of 1000 […] compound; assay type: functional; procedure, shortened: as §1
[38] = system: Mus musculus; assay: Number of mice surviving on day 180 treated with 100 […] compound; 5/8; assay type: functional, organism-based

SMILES	ILS at 67 mg/kg [1] [%]	ILS at 45 mg/kg [2] [%]	ILS at 100 mg/kg [3] [%]	Survivors [4]	Weight change [5] [%]	Weight change [6] [%]	IC50 [7] [nM]	Survivors [9]	Weight change [10] [%]	Survivors [12]	Survivors [13]	ILS at 25 mg/kg [14] [%]	Survivors [15]	Survivors [17]	Weight change [18] [%]	Days [19]	Weight change [20] [%]	ILS at 42 mg/kg [21] [%]	Weight change [23] [%]	also measured
O=C(Nc1ccc2[nH]c(C(=O)N3CC(CCl)c4c3cc(O)c3ccccc43)cc2c1)c1cc2cc(F)ccc2[nH]1 (racemic)	160	137	158	0	-7	2	0.29	0	-2	0	–	–	–	–	–	–	–	–	–	No. of mice [8]: Mice surviving 8/8; Days [11]: No death
CC(=O)Nc1ccc2[nH]c(C(=O)Nc3ccc4[nH]c(C(=O)N5C[C@@H](CCl)c6c5cc(O)c5ccccc65)cc4c3)cc2c1	–	–	–	–	–	–	1.2	–	–	–	1	173	0	0	-6	49	7	133	5	No. of mice [16]: Mice surviving 2/8; ILS [22]: 80%
CC(=O)Nc1ccc2oc(C(=O)Nc3ccc4[nH]c(C(=O)N5C[C@@H](CCl)c6c5cc(O)c5ccccc65)cc4c3)cc2c1	–	–	–	–	–	–	0.65	–	–	–	1	120	0	0	-18	8	12	67	-7	ILS [24]: Toxic; No. of mice [25]: Mice surviving 4/8
CC(=O)Nc1cc(C(=O)Nc2cc(C(=O)N3CC(CCl)c4c3cc(O)c3ccccc43)n(C)c2)n(C)c1 (racemic)	–	–	–	–	–	–	44	–	–	–	–	–	–	–	–	–	–	–	–	ILS at 250 mg/kg [26]: 31%; Days [27]: 60; Survivors [28]: 0; Weight change [29]: 7%; Survivors [30]: 0; Survivors [31]: 0; Weight change [32]: 5%; No. of mice [33]: Mice surviving 0/6; Weight change [34]: -6%; ILS at 500 mg/kg [35]: 31%; Days until first death [36]: 29 days; ILS at 1000 mg/kg [37]: 77%
CC(=O)Nc1ccc2[nH]c(C(=O)Nc3ccc4[nH]c(C(=O)N5CC(CCl)c6c5cc(O)c5ccccc65)cc4c3)cc2c1 (racemic)	–	–	–	–	–	–	2.5	–	–	–	–	–	–	–	–	–	–	–	–	–
COc1ccc2[nH]c(C(=O)Nc3ccc4[nH]c(C(=O)N5CC(CCl)c6c5cc(O)c5ccccc65)cc4c3)cc2c1 (racemic)	93	93	53	0	-15	2	5.7	0	3	0	–	–	–	–	–	35	–	–	–	No. of mice [38]: Mice surviving 5/8
